{
  "source": "ChEMBL document CHEMBL4732206",
  "about": "“Novel diaryl-2H-azirines: Antitumor hybrids for dual-targeting tubulin and DNA” (Eur J Med Chem, 2021)",
  "key": {"HeLa [1]": {"tested_on": "HeLa", "experiment": "Induction of cell cycle arrest in human HeLa cells assessed as upregulation of BubR1 protein expression at 0.8 to 3.2 uM by Western blot analysis", "assay_type": "functional, cell-based", "conditions": "dose 0.8-3.2 µM", "summary_of_the_method": "(§1)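 HeLa cells were treated with graded concentrations or DMSO, washed in PBS and lysed. Protein was measured by BCA, separated by SDS-PAGE and transferred to PVDF. Membranes were blocked in 5% BSA/TBST, incubated with primary antibodies overnight at 4 °C, then with HRP secondary antibodies. Bands were detected by chemiluminescence.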"}, "HeLa [2]": {"tested_on": "HeLa", "experiment": "Induction of apoptosis in human HeLa cells assessed as late apoptotic cells at 4 uM incubated for 48 hrs by annexin-V-FITC and PI staining based flow cytometry analysis (reference value: 0.23 %)", "assay_type": "functional"}, "[3]": {"experiment": "Toxicity in Balb/c mouse xenografted with human A2780 cells assessed as adverse effect at 25 to 50 mg/kg administered every two days", "assay_type": "organism-based", "conditions": "in vivo, dose 25-50 mg/kg"}, "[4]": {"experiment": "Toxicity in Balb/c mouse xenografted with human A2780 cells assessed as effect on body weight at 25 to 50 mg/kg administered every two days", "assay_type": "organism-based", "conditions": "in vivo, dose 25-50 mg/kg", "summary_of_the_method": "(§2)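 Nude mice carried A2780 cells implanted in PBS in the right flank. When tumors reached 100 mm³, mice were randomized into four groups (n = 10): vehicle, 25 or 50 mg/kg test compound, and PTX 10 mg/kg. Dosing was every two days; vehicle was 10% castor oil and 10% DMSO in PBS. Volume (π/6 × length × width²) and body weight were measured by caliper and scale at each dose. Tumors were excised and weighed at the end.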"}, "HeLa [5]": {"tested_on": "HeLa", "experiment": "Induction of apoptosis in human HeLa cells assessed as viable cells at 2 uM incubated for 48 hrs by annexin-V-FITC and PI staining based flow cytometry analysis (reference value: 97.34 %)", "assay_type": "functional", "conditions": "read-out: Activity"}, "HeLa [6]": {"tested_on": "HeLa", "experiment": "Induction of cell cycle arrest in human HeLa cells assessed as upregulation of p-histone-H3 protein expression at 0.8 to 3.2 uM by Western blot analysis", "assay_type": "functional, cell-based", "conditions": "dose 0.8-3.2 µM", "summary_of_the_method": "as §1"}, "HeLa [7]": {"tested_on": "HeLa", "experiment": "Induction of apoptosis in human HeLa cells assessed as upregulation of p53 protein expression by Western blot analysis", "assay_type": "functional, cell-based", "conditions": "dose 2-8 µM", "summary_of_the_method": "as §1"}, "Jurkat [8]": {"tested_on": "Jurkat", "experiment": "Induction of DNA damage in human Jurkat cells at 100 to 400 nM incubated for 48 hrs by EB staining based analysis", "assay_type": "functional, cell-based", "conditions": "dose 100-400 nM", "summary_of_the_method": "(§3)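 Jurkat cells were exposed to graded concentrations, MMC 200 nM positive control or DMSO for 48 h at 37 °C, with work done in darkness. Cells were embedded in LM agarose on comet slides and lysed for 2 h at 4 °C. Slides were unwound in 1 mM EDTA/200 mM NaOH for 30 min, electrophoresed at 25 V for 15 min, stained with ethidium bromide and imaged by fluorescence microscopy. Tail moment was scored.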"}, "Jurkat [9]": {"tested_on": "Jurkat", "experiment": "Induction of DNA damage in human Jurkat cells assessed as upregulation of GADD45alpha protein expression incubated for 48 hrs by Western blot analysis", "assay_type": "functional, cell-based", "conditions": "dose 2-8 µM"}, "HeLa [10]": {"tested_on": "HeLa", "experiment": "Induction of apoptosis in human HeLa cells assessed as viable cells at 4 uM incubated for 48 hrs by annexin-V-FITC and PI staining based flow cytometry analysis (reference value: 97.34 %)", "assay_type": "functional", "conditions": "read-out: Activity"}, "HeLa [11]": {"tested_on": "HeLa", "experiment": "Induction of cell cycle arrest in human HeLa cells assessed as increase in accumulation of cells at G2/M phase incubated for 24 hrs by PI staining based flow cytometry analysis", "assay_type": "functional", "conditions": "dose 0.4-3.2 µM", "summary_of_the_method": "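HeLa cells were grown for 24 h, then treated with graded concentrations or DMSO for 24 h. Cells were fixed in 75% ethanol at −20 °C overnight, treated with RNase A and stained with PI in PBS in the dark at room temperature. DNA content was measured by flow cytometry.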"}, "HCT-116": {"tested_on": "HCT-116", "experiment": "Antiproliferative activity against human HCT-116 cells assessed as reduction in cell viability incubated for 48 hrs by MTT assay", "assay_type": "functional, cell-based", "conditions": "HCT-116, 48 h", "summary_of_the_method": "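Cells were grown in DMEM with 10% FBS and penicillin/streptomycin at 37 °C and 5% CO2. They were seeded for 24 h, then treated with graded concentrations for 48 h. MTT (5 mg/mL) was added for a further 4 h at 37 °C. Formazan was dissolved in DMSO and absorbance read at 570 nm. IC50 was taken from the concentration-response curve.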"}, "Jurkat [12]": {"tested_on": "Jurkat", "experiment": "Induction of DNA damage in human Jurkat cells assessed as upregulation of Bax protein expression incubated for 48 hrs by Western blot analysis", "assay_type": "functional, cell-based", "conditions": "dose 2-8 µM"}, "HeLa [13]": {"tested_on": "HeLa", "experiment": "Induction of apoptosis in human HeLa cells assessed as late apoptotic cells at 1 uM incubated for 48 hrs by annexin-V-FITC and PI staining based flow cytometry analysis (reference value: 0.23 %)", "assay_type": "functional"}, "HeLa [14]": {"tested_on": "HeLa", "experiment": "Induction of apoptosis in human HeLa cells assessed as early apoptotic cells at 8 uM incubated for 48 hrs by annexin-V-FITC and PI staining based flow cytometry analysis (reference value: 2.25 %)", "assay_type": "functional"}, "A2780 [15]": {"tested_on": "A2780", "experiment": "Antitumor activity against human A2780 cells xenografted in Balb/c mouse assessed as tumor growth inhibition administered every two days by caliper analysis", "assay_type": "functional", "conditions": "dose 25-50 mg/kg", "summary_of_the_method": "as §2"}, "HeLa [16]": {"tested_on": "HeLa", "experiment": "Induction of apoptosis in human HeLa cells assessed as necrotic cells at 2 uM incubated for 48 hrs by annexin-V-FITC and PI staining based flow cytometry analysis (reference value: 0.18 %)", "assay_type": "functional"}, "HUVEC": {"tested_on": "HUVEC", "experiment": "Antiangiogenic activity in HUVEC assessed as disruption of capillary structure incubated for 12 hrs by matrigel-based microscopic analysis", "assay_type": "functional, cell-based", "conditions": "Homo sapiens, dose 75-150 nM", "summary_of_the_method": "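Matrigel polymerized at 37 °C for 2 h, then HUVECs in DMEM were seeded on it. Cells were treated with a range of compound concentrations or DMSO vehicle for 12 h at 37 °C. Capillary-like tubes were photographed through an inverted microscope.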"}, "A2780 [17]": {"tested_on": "A2780", "experiment": "Antitumor activity against human A2780 cells xenografted in Balb/c mouse assessed as reduction in tumor weight at 25 to 50 mg/kg administered every two days", "assay_type": "functional, organism-based", "conditions": "dose 25-50 mg/kg", "summary_of_the_method": "as §2"}, "Jurkat [18]": {"tested_on": "Jurkat", "experiment": "Induction of DNA damage in human Jurkat cells assessed as increase in DNA lesion incubated for 48 hrs by comet assay", "assay_type": "functional, cell-based", "conditions": "dose 100-400 nM", "summary_of_the_method": "as §3"}, "HeLa [19]": {"tested_on": "HeLa", "experiment": "Inhibition of colony formation in human HeLa cells incubated for 48 hrs followed by replacement with fresh medium and further incubation for 7 to 10 days by gentian violet staining based assay", "assay_type": "functional, cell-based", "conditions": "dose 0.5-8 µM", "summary_of_the_method": "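HeLa cells in six-well plates were grown for 24 h at 37 °C, then treated with graded concentrations or DMSO for 48 h. Medium was replaced with fresh medium for a further 7–10 days. Colonies were stained with gentian violet for 30 min, washed with PBS and counted relative to control.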"}, "[20]": {"experiment": "Inhibition of pig brain tubulin polymerization by spectrophotometry", "parameters": "species or system Sus scrofa"}, "HeLa [21]": {"tested_on": "HeLa", "experiment": "Induction of apoptosis in human HeLa cells assessed as early apoptotic cells at 2 uM incubated for 48 hrs by annexin-V-FITC and PI staining based flow cytometry analysis (reference value: 2.25 %)", "assay_type": "functional"}, "HeLa [22]": {"tested_on": "HeLa", "experiment": "Induction of apoptosis in human HeLa cells assessed as early apoptotic cells at 4 uM incubated for 48 hrs by annexin-V-FITC and PI staining based flow cytometry analysis (reference value: 2.25 %)", "assay_type": "functional"}, "HeLa [23]": {"tested_on": "HeLa", "experiment": "Induction of apoptosis in human HeLa cells assessed as necrotic cells at 8 uM incubated for 48 hrs by annexin-V-FITC and PI staining based flow cytometry analysis (reference value: 0.18 %)", "assay_type": "functional"}, "HeLa [24]": {"tested_on": "HeLa", "experiment": "Induction of apoptosis in human HeLa cells assessed as necrotic cells at 4 uM incubated for 48 hrs by annexin-V-FITC and PI staining based flow cytometry analysis (reference value: 0.18 %)", "assay_type": "functional"}},
  "note": "Active and inactive are the calls of the source. The rule behind the calls is not given here.",
  "data": [
    {"smiles": "COc1ccc(C2N=C2c2cc(OC)c(OC)c(OC)c2)cc1F", "note": "(stereo unspecified)", "values": [
      {"measurement": "Activity", "setting": "HeLa [1]", "value": "Active"},
      {"measurement": "Activity", "setting": "HeLa [2]", "value": 7.52, "unit": "%"},
      {"measurement": "Activity", "setting": "[3]", "value": "Non-Toxic"},
      {"measurement": "Activity", "setting": "[4]", "value": "Non-Toxic"},
      {"measurement": "viability at 2 µM", "setting": "HeLa [5]", "value": 74.7, "unit": "%"},
      {"measurement": "Activity", "setting": "HeLa [6]", "value": "Active"},
      {"measurement": "Activity", "setting": "HeLa [7]", "value": "Dose-dependent effect"},
      {"measurement": "Activity", "setting": "Jurkat [8]", "value": "Active"},
      {"measurement": "Activity", "setting": "Jurkat [9]", "value": "Dose-dependent effect"},
      {"measurement": "viability at 4 µM", "setting": "HeLa [10]", "value": 63.5, "unit": "%"},
      {"measurement": "Activity", "setting": "HeLa [11]", "value": "Dose-dependent effect"},
      {"measurement": "IC50", "setting": "HCT-116", "value": 630, "unit": "nM"},
      {"measurement": "Activity", "setting": "Jurkat [12]", "value": "Dose-dependent effect"},
      {"measurement": "Activity", "setting": "HeLa [13]", "value": 1.38, "unit": "%"},
      {"measurement": "Activity", "setting": "HeLa [14]", "value": 50.47, "unit": "%"},
      {"measurement": "TGI", "setting": "A2780 [15]", "value": "Dose-dependent effect"},
      {"measurement": "Activity", "setting": "HeLa [16]", "value": 0.65, "unit": "%"},
      {"measurement": "Activity", "setting": "HUVEC", "value": "Dose-dependent effect"},
      {"measurement": "Activity", "setting": "A2780 [17]", "value": "Active"},
      {"measurement": "Activity", "setting": "Jurkat [18]", "value": "Dose-dependent effect"},
      {"measurement": "inhibition", "setting": "HeLa [19]", "value": "Dose-dependent effect"},
      {"measurement": "IC50", "setting": "[20]", "value": 3300, "unit": "nM"},
      {"measurement": "Activity", "setting": "HeLa [21]", "value": 18.98, "unit": "%"},
      {"measurement": "Activity", "setting": "HeLa [22]", "value": 28.43, "unit": "%"},
      {"measurement": "Activity", "setting": "HeLa [23]", "value": 2.14, "unit": "%"},
      {"measurement": "Activity", "setting": "HeLa [24]", "value": 0.56, "unit": "%"}
    ]}
  ]
}
